Data on 87 molecules can be found in PubChem BioAssay AID463079 (The Scripps Research Institute Molecular Screening Center, 2010).

The campaign covered roughly 330,000 compounds. About 2,000 (0.61%) were called active.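 Rule for the calls: active = inhibition above that plate's mean sample inhibition plus 3 SD (cut at about 26% in these data); inactive = the rest.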 Shown is part of a subset that was picked to be rich in actives.

The experiment in a line: ATP-evoked calcium signal inhibitors, parental CHO, primary screen, counter-screen for OX1R antagonist project, cell-based, fluorescence, Fluo-8 calcium dye (AID 463079).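 Note: 0% = ATP-challenged DMSO wells and 100% = DMSO wells without ATP.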 The note with it: parental CHO-K1, ATP-induced calcium, Fluo-8 fluorescence; at 5.6 µM; stronger effect = higher value. The method, boiled down:
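test system = CHO parental line | reagent = ATP stimulus | measured by = intracellular calcium via Fluo-8 no-wash fluorescent dye | control set = ATP and no-ATP DMSO wells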
On the technique in general: A counterscreen serves to expose hits that act by an unwanted route or on another target.
For `COC(=O)[C@@H]1C[C@@]2(O)[C@H](O)[C@H](O)[C@H](O)C[C@H]2N1Cc1ccc(C)s1`, the inhibition was 2.13% (inactive). As for `OCC[C@H]1C[C@@H](O)[C@H](O)[C@@]2(OCCc3ccccc32)O1`, the figure is -2.14% (inactive); as for `Cc1ccc2cccc(O)c2[n+]1[O-]`, -4.21% (inactive). The figure for `Cn1nccc1C(=O)NC1CCCc2c1cnn2-c1ccccc1F` (configuration not stated) is 48.7% (active); for `CCC(C)N(C(=O)CSc1nnnn1-c1ccccc1OC)C1CCS(=O)(=O)C1` (configuration not stated) it is -20% (inactive); for `c1ccc(CN=C2Nc3ccccc3CS2)nc1` it is -13.6% (inactive). As for `COc1cc(C2OC(c3cc(OC)c(OC)c(OC)c3)C(C)C2C)cc(OC)c1OC` (configuration not stated), the figure is -16.8% (inactive); as for `CC(C(=O)c1ccc(-c2ccccc2)cc1)[n+]1cccc(Br)c1` (configuration not stated), -2.14% (inactive); as for `Cc1ccc(O/C=C2\OC(=O)c3ccccc32)cc1`, 3.04% (inactive). Regarding `CSc1sc(C)cc1C1C(C#N)=C(N)N(c2cccnc2)C2=C1C(=O)CCC2` (configuration not stated), the inhibition is -13.3% (inactive).

Regarding `COc1ccc(C(=O)Nc2cc(S(=O)(=O)N3CCCC3)ccc2Cl)cc1`, the inhibition is -15.8% (inactive). The figure for `O=C(O)c1ccccc1CSc1nc2ccccc2s1` is -0.85% (inactive); for `Cc1nn(C(C)C(=O)N2CCOCC2)c(=O)c2nn(-c3ccccc3)c(C)c12` (configuration not stated) it is -7.21% (inactive); for `N#CC1(NC(=O)COC(=O)Cc2n[nH]c(=O)c3ccccc23)CCCCC1` it is -1.72% (inactive). The figure for `CC[C@]1(O)C[C@@H]2CN(CCc3c([nH]c4ccccc34)[C@@](C(=O)OC)(c3cc4c(cc3OC)N(C)[C@H]3[C@@](O)(C(=O)OC)[C@H](OC(C)=O)[C@]5(CC)C=CCN6CC[C@]43[C@@H]65)C2)C1` is -20.6% (inactive). The figure for `CCN1CCN(c2ccc(NC(=O)c3cnccn3)cc2)CC1` is -2.98% (inactive); for `Cc1ccc(CN(Cc2cccnc2)C(=S)Nc2cc(Cl)ccc2C)cc1` it is 64.7% (active).

Regarding `O=C(/C=C/c1cccc([N+](=O)[O-])c1)NCCSCc1ccco1`, the inhibition is -15.3% (inactive). The figure for `Cc1ccccc1OCC(=O)Nc1ccc2c(c1)ncn2C` is 17.8% (inactive). The figure for `CCOC(=O)c1ccc(NC(=O)Cn2cnc3cc(C)c(C)cc32)cc1` is 56.1% (active); for `Cc1ccc([C@@H]2CC=C(C(=O)O)[C@H](c3cccc(Cl)c3)N2S(=O)(=O)c2ccc(C)cc2)cc1` it is -14.4% (inactive). The figure for `Cc1cccc(NC(=O)c2cccnc2Cl)n1` is 1.32% (inactive); for `CCN(CC)C(=O)c1sc(NC(=O)c2ccco2)c(C#N)c1C` it is -6.79% (inactive). For `Cc1cc(OCCCN2CCN(Cc3ccccc3)CC2)ccc1[N+](=O)[O-]`, the inhibition was 18.6% (inactive). The figure for `COc1cc(CC(=O)NCc2cccs2)cc(OC)c1OC` is -12.1% (inactive). As for `CCOC(=O)N1CCN(C(=O)C2CCN(S(=O)(=O)c3cc(Cl)ccc3OCC)CC2)CC1`, the figure is -9.79% (inactive); as for `Cc1ccc(NC(=O)CN(C)CC(=O)Nc2cccc(F)c2)cc1[N+](=O)[O-]`, 68.4% (active). As for `COCCCNC(=O)c1ccc(CNS(=O)(=O)c2ccc(NC(C)=O)cc2)cc1`, the figure is -6.87% (inactive); as for `C=C(Br)CN1CCN(CC(=C)Br)CC1`, 4.29% (inactive); as for `COc1cc(NC(=O)CCNC(=O)Cn2ccc3ccccc3c2=O)cc(OC)c1OC`, 0.46% (inactive). Consider `COc1cccc(CNC(C)C(=O)Nc2ccc(S(=O)(=O)N3CCCC3)cc2)c1` (configuration not stated), for which the inhibition is -9.95% (inactive).

Turning to `OC(CNCCc1ccc(Cl)cc1Cl)COc1ccccc1` (configuration not stated), the inhibition is -7.3% (inactive). The figure for `CC(=O)N1CCCc2cc(S(=O)(=O)N3CCCC(C(=O)N4CCN(c5cccc(Cl)c5)CC4)C3)ccc21` (configuration not stated) is 66.2% (active); for `O=C(NCC(=O)N1CCCC(C(F)(F)F)C1)c1ccccc1F` (configuration not stated) it is -5.99% (inactive); for `CSCCC(C(=O)NC1=NCCS1)N1C(=O)c2ccccc2C1=O` (configuration not stated) it is 1.01% (inactive). As for `COC(=O)Cn1c(=NC(=O)c2cc(OC)c(OC)c(OC)c2)sc2cc(OC)ccc21`, the figure is -4.35% (inactive); as for `CCCCn1c(SCc2ncc(-c3ccccc3)o2)nc2cc(S(N)(=O)=O)ccc21`, 36.6% (active). In the case of `CN1C(=O)c2cccc3c(N)ccc(c23)C1=O`, the inhibition is 49.2% (active). As for `CCOC(=O)CN(C(=O)COc1nc(-c2ccccc2)cc(C)c1C#N)c1ccc(F)cc1`, the figure is -20.7% (inactive); as for `COc1cc(/C(=C/c2ccccc2)c2ccccc2)c2c(c1)oc1ccccc12`, -12.8% (inactive). The figure for `CCC(C)(C)NC(=O)C1c2ccccc2Oc2ccccc21` is 41.2% (active); for `Cc1cc(C)c2nc(SCC(=O)N(C)C3CCS(=O)(=O)C3)cc(C)c2c1` (configuration not stated) it is -7.05% (inactive); for `COCCCN1C(=O)C(=O)/C(=C(/O)c2ccc(S(=O)(=O)N3CCOCC3)cc2)C1c1ccc(F)cc1` (configuration not stated) it is 14.2% (inactive).

For the molecule `COc1ccc(NC(=O)CSCc2ccc([N+](=O)[O-])cc2)cc1OC`, the inhibition is -6.67% (inactive).

Regarding `CC(C)Sc1nnc([C@H](Cc2ccccc2)NC(=O)OC(C)(C)C)o1`, the inhibition is -15.8% (inactive). As to `CC1(C)C=Cc2c(ccc3c2OC[C@@H](c2ccc(O)cc2O)C3)O1`, the inhibition is 94.3% (active). As for `O=C(Nc1cccc([N+](=O)[O-])c1)c1ccc2c(c1)OCO2`, the figure is -1.24% (inactive); as for `CC(=O)N1CCCc2cc(S(=O)(=O)N3CCCC(C(=O)NCc4ccc(Cl)cc4)C3)ccc21` (configuration not stated), -11.9% (inactive). As for `CCNC(=S)N1CCN(CCN=CC2=C(O)CC(C)(C)CC2=O)CC1`, the figure is -4.83% (inactive). In the case of `CC(NC(=S)Nc1ccc(OC(F)F)cc1)c1ccc(F)cc1` (configuration not stated), the inhibition was 14.7% (inactive). The figure for `CCCCCCCCCCOC(=O)Cn1c(COc2cccc(OC)c2)[n+](C)c2ccccc21` is 43.2% (active). The figure for `CC(C)(C)C(=O)NNC(=O)c1ccc(Oc2cc(Cl)cc(Cl)c2)o1` is 0.38% (inactive); for `CN(C)C(=O)CCc1ccc2c3c([nH]c2c1)[C@]1(CCc2ccccc2)[C@@H](C(=O)N2CCCCC2)C[C@H](CC(=O)NCCC2=CCCCC2)C(=O)N1CC3` it is -31.7% (inactive); for `CN(Cc1cccnc1)C(=O)c1cc(COc2ccc3ncccc3c2)on1` it is 41.8% (active). The figure for `CCn1c(CSCc2c(Cl)cccc2Cl)n[nH]c1=S` is 4.32% (inactive).

`O=C(NNC(=O)c1cnccc1C(F)(F)F)c1ccc(Cl)cc1`: the inhibition was -3% (inactive). The figure for `O=C(Cc1ccc(Cl)cc1)NC(=S)Nc1ccccc1O` is 39% (active).

Turning to `O=C(NCCN=C1NS(=O)(=O)c2ccccc21)c1ccc(S(=O)(=O)N2CCOCC2)cc1`, the inhibition is -2.4% (inactive).

Take `Cc1cccn2cc(-c3cccc(S(=O)(=O)N4CCCCC4)c3)nc12`: the inhibition is -20.2% (inactive). As for `COc1ccc(S(=O)(=O)Nc2ccc3oc(C)c(C(C)=O)c3c2)cc1`, the figure is 40.8% (active); as for `Cc1nc2ccccc2c(=O)n1NC(=O)c1ccccc1`, -3.13% (inactive); as for `CC(NC(=O)C1CCCN(S(=O)(=O)c2ccc(-n3cnnn3)cc2)C1)c1ccc(F)cc1` (configuration not stated), -12.5% (inactive). The figure for `CCc1cc2c(=O)c(-c3ccon3)c(N)oc2cc1OC` is -10.2% (inactive). `COCCOC(=O)c1[nH]c2c(c1C)C(=O)CC(c1ccc(OC)cc1)C2` (configuration not stated): the inhibition was -15.7% (inactive). The figure for `CN(C)c1ccc(C(CC(=O)O)C(=O)O)cc1` (configuration not stated) is 26.3% (active). As for `COc1ccc(/C=C/C(=O)Nc2c(C)nn(C)c2C)cc1COc1ccc(Br)cc1`, the figure is 13.3% (inactive). The figure for `O=S(=O)(c1ccc(Cl)s1)N1CCC2(CC1)OCCO2` is -9.61% (inactive); for `CCCCNC(=O)C(C)N(CCN(C)C)C(=O)CCCCCN1C(=O)NC(c2ccc(Cl)cc2)C(C(=O)OCc2ccccc2)=C1C` (configuration not stated) it is -17% (inactive). On to `CC1(C)Cc2c(cnn2-c2cccc(F)c2)C(NC(=O)c2cc[n+]([O-])cc2)C1` (configuration not stated), for which the inhibition is -5.88% (inactive). `O=C(/C=C/c1ccc2c(c1)OCCO2)c1ccc(O)cc1`: the inhibition was 3.62% (inactive).

For the molecule `CCOc1ccc(/C=N/NC(N)=S)cc1`, the inhibition was -2.97% (inactive). As to `CCC(C)NC(=O)C1c2ccccc2Oc2ccccc21` (configuration not stated), the inhibition was -11.6% (inactive). The figure for `COC(=O)Nc1ncc(CN2CCCCC2)s1` is 0.87% (inactive); for `CC1(C)C2CC[C@]3(C)C(CC=C4[C@@H]5C[C@@](C)(CO)CC[C@]5(C(=O)O)CC[C@]43C)[C@@]2(C)CC[C@@H]1O` (some centres not stated) it is -1.46% (inactive). As for `CC1(C)CC[C@@]2(C(=O)O)C(C1)C1=CCC3[C@@]4(C)CC[C@H](O)C(C)(C)C4CC[C@@]3(C)[C@]1(C)C[C@H]2O` (some centres not stated), the figure is 93.2% (active); as for `CC(=O)N(O)CCCCCNC(=O)CCC(=O)N(O)CCCCCNC(=O)CCC(=O)N(O)CCCCCNC(=O)CCC(=O)O`, -0.82% (inactive); as for `COc1ccc(C(=O)COC(=O)c2c(C)noc2C)cc1Cl`, -10.6% (inactive). As for `CCOC(=O)Cc1cc(=O)[nH]c(=O)[nH]1`, the figure is -1.68% (inactive). On to `CCn1nccc1C(=O)Nc1ccc(Cl)c(Cl)c1`, for which the inhibition is -8.3% (inactive). In the case of `CCOc1cc(N2CCOCC2)c(OCC)cc1NC(=O)C1=NN(c2cccc(C)c2)C(=O)CC1`, the inhibition is -30.7% (inactive). As to `Cc1ccc(S(=O)(=O)Nc2ccc(F)c(S(=O)(=O)N3CCOCC3)c2)cc1`, the inhibition was -18.4% (inactive).

`CCC(=O)Nc1ccc(C(=O)CSc2nnc(CNc3ccc(Cl)cc3)o2)cc1OC`: the inhibition is 39.8% (active). The figure for `Cc1ccc(Cl)c(NC(=O)CN(C)CC(=O)Nc2ccc(F)c(F)c2F)c1Cl` is -2.12% (inactive); for `O=C(NC(=S)NC1CCSC1=O)c1ccccc1F` (configuration not stated) it is -7.55% (inactive); for `O=C(Nc1ccc(C2CC2(Cl)Cl)cc1)c1cccc([N+](=O)[O-])c1` (configuration not stated) it is 46.7% (active). As for `O=C1[C@@H](c2ccccc2)[C@@H](c2ccccc2)N1c1cccnc1`, the figure is 3.04% (inactive); as for `CN1CCN(C(=O)N2c3ccccc3CCc3ccccc32)CC1`, -14.7% (inactive).

As a reminder, the inhibition is the relative decrease from the control value, in per cent.
